ChEMBL document CHEMBL5137029, “Chemically Tuning Resveratrol for the Effective Killing of Gram-Positive Pathogens” (J Nat Prod, 2022)
Values after ≈ are worked out from the molar mass of the structure shown. Active and inactive are the calls of the source. The calls are words filed in the database; no cut-off is given here.

Key:
Bacillus cereus [1] = assay: Antibacterial activity against Bacillus cereus ATCC 10987 assessed as reduction in intracellular ATP levels at 100 uM measured upto 120 min by BacTiter-Glo luminescent cell viability assay; type: functional, organism-based
Procedure, shortened: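 B. cereus ATCC10987 was grown in LB at 37 °C to OD600 1, washed three times in G-HEPES, and resuspended in cMHB at OD600 0.25. Cells were exposed at 37 °C to compounds at 32 μM or to CCCP (100 μM, positive control). At 30, 60 and 120 min, BacTiter-Glo luminescence was read. ATP was normalised to OD600 and expressed as % of untreated cells. Run in triplicate.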

Bacillus cereus [2] = assay: Antibacterial activity against Bacillus cereus ATCC 10987 assessed as membrane potential change at 0.5 to 2X MIC incubated for 20 mins by DiSC3(5) staining based assay; type: functional, organism-based
Procedure, shortened: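 B. cereus grown in LB to OD600 1, washed in glucose-HEPES pH 7.4, OD600 0.5, loaded with 2 μM DiSC3(5) for 20 min at 37 °C for baseline. […] Gramicidin S positive control; untreated cells and dye-only medium negative controls; triplicate.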

Bacillus cereus [3] = assay: Bactericidal activity against Bacillus cereus ATCC 10987 at […] measured upto 24 hrs by CLSI based broth microdilution method; type: functional, organism-based; details: dose 128.0 µM
Staphylococcus aureus [4] = assay: Bactericidal activity against Staphylococcus aureus LMG 8224 at […] measured upto 24 hrs by CLSI based broth microdilution method; type: functional, organism-based; details: dose 128.0 µM
Enterococcus faecalis [5] = assay: Bactericidal activity against Enterococcus faecalis V583 at […] measured upto 24 hrs by CLSI based broth microdilution method; type: functional, organism-based; details: dose 128.0 µM
Erythrocyte = assay: Hemolytic activity in human erythrocytes at […] incubated for 1 hrs; type: toxicity, cell-based; details: erythrocyte, 1 h, […]
Enterococcus faecalis [6] = assay: Antibacterial activity against Enterococcus faecalis LMG 16216 incubated for 20 hrs by CLSI based broth microdilution method; type: functional
Staphylococcus aureus [7] = assay: Antibacterial activity against Staphylococcus aureus LMG 15975 incubated for 20 hrs by CLSI based broth microdilution method; type: functional
Enterococcus faecalis [8] = assay: Antibacterial activity against Enterococcus faecalis V583 incubated for 20 hrs by CLSI based broth microdilution method; type: functional
[9] = Antibacterial activity against Clostridium-ihumii AP5 incubated for 24 hrs by CLSI based broth microdilution method; type: functional
Clostridium beijerinckii = assay: Antibacterial activity against Clostridium beijerinckii B504 incubated for 24 hrs by CLSI based broth microdilution method; type: functional
Clostridium botulinum = assay: Antibacterial activity against Clostridium botulinum CECT551 incubated for 24 hrs by CLSI based broth microdilution method; type: functional
Staphylococcus aureus [10] = assay: Antibacterial activity against Staphylococcus aureus LMG 10147 incubated for 20 hrs by CLSI based broth microdilution method; type: functional
Enterococcus faecalis [11] = assay: Antibacterial activity against Enterococcus faecalis LMG 08222 incubated for 20 hrs by CLSI based broth microdilution method; type: functional
Clostridioides difficile = assay: Antibacterial activity against Clostridium difficile CECT531 incubated for 24 hrs by CLSI based broth microdilution method; type: functional
Bacillus cereus [12] = assay: Antibacterial activity against Bacillus cereus ATCC 14579 incubated for 20 hrs by CLSI based broth microdilution method; type: functional
Clostridium perfringens = assay: Antibacterial activity against Clostridium perfringens CECT376 incubated for 24 hrs by CLSI based broth microdilution method; type: functional
Clostridium tetani = assay: Antibacterial activity against Clostridium tetani CECT 4629 incubated for 24 hrs by CLSI based broth microdilution method; type: functional
Bacillus cereus [13] = assay: Antibacterial activity against Bacillus cereus ATCC 10987 incubated for 20 hrs by CLSI based broth microdilution method; type: functional
Staphylococcus aureus [14] = assay: Antibacterial activity against Staphylococcus aureus LMG 8224 incubated for 20 hrs by CLSI based broth microdilution method; type: functional
Bacillus cereus [15] = assay: Antibacterial activity against Bacillus cereus ATCC 10987 assessed as reduction in intracellular ATP levels measured upto 120 min by BacTiter-Glo luminescent cell viability assay; type: functional, organism-based
Procedure, shortened: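 B. cereus grown in LB to OD600 1, washed in G-HEPES, resuspended in cMHB at OD600 0.25, treated with 32 μM compound at 37 °C. At 30, 60, 120 min samples mixed with BacTiter-Glo, 5 min room temperature, luminescence read. ATP normalized to OD600, as % of untreated control. CCCP 100 μM positive control; triplicate.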

Bacillus cereus [16] = assay: Antibacterial activity against Bacillus cereus ATCC 10987 assessed as decrease in membrane integrity at 2x MIC incubated for 18 hrs by propidium iodide staining assay; type: functional, organism-based
Procedure, shortened: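 B. cereus grown 18 h in LB at 37 °C, washed in 5 mM HEPES pH 7.4 + 5 mM glucose, OD600 0.5, loaded with 10 μg/mL propidium iodide for 10 min. […] Gramicidin S positive control; triplicate.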

Bacillus cereus [17] = assay: Bactericidal activity against Bacillus cereus ATCC 10987 measured upto 24 hrs by CLSI based broth microdilution method; type: functional
Procedure, shortened: (§1)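 Each well then used as a 10% inoculum into fresh cMHB and incubated at 37 °C for 24 h. No regrowth in the MIC range was scored bactericidal, regrowth bacteriostatic. Triplicate.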

Bacillus cereus [18] = assay: Bactericidal activity against Bacillus cereus ATCC 10987 at 16 uM measured upto 24 hrs by CLSI based broth microdilution method; type: functional, organism-based; procedure, shortened: as §1
Staphylococcus aureus [19] = assay: Bactericidal activity against Staphylococcus aureus LMG 8224 at 16 uM measured upto 24 hrs by CLSI based broth microdilution method; type: functional, organism-based; procedure, shortened: as §1
Staphylococcus aureus [20] = assay: Bactericidal activity against Staphylococcus aureus LMG 8224 measured upto 24 hrs by CLSI based broth microdilution method; type: functional; procedure, shortened: as §1
Enterococcus faecalis [21] = assay: Bactericidal activity against Enterococcus faecalis V583 measured upto 24 hrs by CLSI based broth microdilution method; type: functional; procedure, shortened: as §1
Enterococcus faecalis [22] = assay: Bactericidal activity against Enterococcus faecalis V583 at 16 uM measured upto 24 hrs by CLSI based broth microdilution method; type: functional, organism-based; procedure, shortened: as §1
Bacillus cereus [23] = assay: Inhibition of electron transport chain in Bacillus cereus ATCC 10987 by measuring reduction of resazurin upto 120 min by resazurin dye based assay; details: DDE = dose-dependent effect
Procedure, shortened: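 B. cereus grown in LB to OD600 1, washed and resuspended in cMHB at OD600 0.2 with 100 μg/mL resazurin. Compounds added at the indicated concentrations; resorufin fluorescence (ex/em 550/590 nm) read every 5 min for 125 min. CCCP at 400, 200, 100 μM positive control; untreated cells and medium with resazurin negative controls; triplicate.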

N#CC(C#N)=NNc1cccc(Cl)c1
Activity (Bacillus cereus [1]): Active

Oc1ccc(/C=C/c2cc(O)cc(O)c2)cc1 [RESVERATROL]
Activity (Bacillus cereus [2]): Active
Activity (Bacillus cereus [3]): Active
Activity (Staphylococcus aureus [4]): Active
Activity (Enterococcus faecalis [5]): Active
Activity (Erythrocyte): Non-Toxic

CCCCOc1cc(O)cc(/C=C/c2ccc(O)cc2)c1
MIC (Enterococcus faecalis [6]): 128 µM (≈ 36.4 µg/mL)
MIC (Staphylococcus aureus [7]): 32 µM (≈ 9.1 µg/mL)
MIC (Enterococcus faecalis [8]): 128 µM (≈ 36.4 µg/mL)
MIC [9]: 64 µM (≈ 18.2 µg/mL)
MIC (Clostridium beijerinckii): 26.6 µM (≈ 7.56 µg/mL)
MIC (Clostridium botulinum): 32 µM (≈ 9.1 µg/mL)
MIC (Staphylococcus aureus [10]): 64 µM (≈ 18.2 µg/mL)
MIC (Enterococcus faecalis [11]): 128 µM (≈ 36.4 µg/mL)
MIC (Clostridioides difficile): 64 µM (≈ 18.2 µg/mL)
MIC (Bacillus cereus [12]): 32 µM (≈ 9.1 µg/mL)
MIC (Clostridium perfringens): 64 µM (≈ 18.2 µg/mL)
MIC (Clostridium tetani): 16 µM (≈ 4.55 µg/mL)
MIC (Bacillus cereus [13]): 32 µM (≈ 9.1 µg/mL)
MIC (Staphylococcus aureus [14]): 64 µM (≈ 18.2 µg/mL)

CC(C)[Si](Oc1cc(O)cc(/C=C/c2ccc(O)cc2)c1)(C(C)C)C(C)C
Activity (Bacillus cereus [2]): Active
Activity (Bacillus cereus [15]): Active
Activity (Bacillus cereus [16]): Active
MIC (Bacillus cereus [17]): 32 µM (≈ 12.3 µg/mL)
Activity (Bacillus cereus [18]): Active
Activity (Staphylococcus aureus [19]): Active
MIC (Staphylococcus aureus [20]): 32 µM (≈ 12.3 µg/mL)
MIC (Enterococcus faecalis [21]): 32 µM (≈ 12.3 µg/mL)
Activity (Enterococcus faecalis [22]): Active

CCCCOc1cc(/C=C/c2ccc(OS(=O)(=O)O)cc2)cc(OS(=O)(=O)O)c1
Activity (Bacillus cereus [2]): Active
inhibition (Bacillus cereus [23]): Dde
Activity (Bacillus cereus [16]): Active
Activity (Erythrocyte): Non-Toxic
Activity (Bacillus cereus [18]): Active
